Hck Nef HTS = human Hck-Nef kinase inhibition. 220,000 compounds, 0.68% hits. P08631. Recombinant Hck-YEEI plus Nef, Z-Lyte FRET kinase assay. inhibition, % at 20 µM;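 active = Hck-Nef kinase inhibition above about 50%, limit read from the data; inactive = inhibition below that limit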
RBBP9 inh = blocks human serine hydrolase RBBP9; recombinant RBBP9, FP-Rh probe fluorescence polarization; inhibition, % at 7.94 µM; 220,000 compounds, 0.2% hits; AID 1515;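 active = inhibition above the campaign mean of all tested compounds plus 3 SD, cut at about 14% in these data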
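Test system – recombinant human RBBP9 · Input – RBBP9 2.5 µM in dispensing solution, pre-mixing · Medium – Tris buffer pH 8.0, NaCl, Pluronic · Schedule – preincubation 30 min plus labeling 45 min at 25 °C · Measured by – fluorescence polarization · Measure – % inhibition · Controls – DMSO and no-protein wells · Replicates – one well per compound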
PfM18AAP inh = blocks P. falciparum M18 aspartyl aminopeptidase | inhibition, % at 7.35 µM | 290,000 compounds, 1.2% hits | recombinant PfM18AAP, H-Glu-NHMec fluorogenic cleavage | AID 1822;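 active = inhibition above the campaign mean inhibition over all tested compounds plus 3 SD, cut at about 28% in these data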
RanGTP-Imp inh = inhibitors of RanGTP-importin-beta interaction, primary screen, biochemical, FRET, CFP-Ran, YFP-importin-beta, homogeneous. 300,000 compounds, 1.1% hits. cell-free CFP-Ran/YFP-importin-beta FRET ratio. inhibition, % (concentration not given with the values);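 active = more than half of the replicate wells show a fall in the fluorescence ratio signal beyond about 16%, limit read from the data, passing the limit was not always enough; inconclusive = exactly half of the replicate wells pass the set limit; inactive = fewer than half of replicates pass the limit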
Runt-SMMHC FRET = Runt domain-CBFb-SMMHC interaction inhibition; Cerulean-Runt/Venus-CBFb-SMMHC FRET ratio 530/480, 1 h; inhibition, % at 20 µM; 220,000 compounds, 0.74% hits;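 active = mean inhibition across duplicate retests at 20 µM reaching about 50%, limit read from the data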;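 note: inhibitors lower the FRET ratio by blocking Runt binding to CBFb-SMMHC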
Target sequence (Q01196 whole entry, looked up, the tested form may be a part): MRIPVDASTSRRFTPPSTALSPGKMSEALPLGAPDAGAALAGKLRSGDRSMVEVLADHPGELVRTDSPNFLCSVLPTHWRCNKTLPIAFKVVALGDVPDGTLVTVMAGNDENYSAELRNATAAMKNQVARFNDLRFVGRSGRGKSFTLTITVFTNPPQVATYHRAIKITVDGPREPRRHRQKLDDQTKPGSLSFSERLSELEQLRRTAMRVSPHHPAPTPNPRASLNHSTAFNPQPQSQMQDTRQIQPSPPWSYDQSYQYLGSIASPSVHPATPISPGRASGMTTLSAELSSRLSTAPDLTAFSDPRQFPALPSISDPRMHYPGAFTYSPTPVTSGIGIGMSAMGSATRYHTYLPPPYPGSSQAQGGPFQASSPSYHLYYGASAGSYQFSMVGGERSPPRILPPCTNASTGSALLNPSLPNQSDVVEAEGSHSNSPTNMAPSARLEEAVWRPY
Target sequence (Q13951 whole entry, looked up, the tested form may be a part): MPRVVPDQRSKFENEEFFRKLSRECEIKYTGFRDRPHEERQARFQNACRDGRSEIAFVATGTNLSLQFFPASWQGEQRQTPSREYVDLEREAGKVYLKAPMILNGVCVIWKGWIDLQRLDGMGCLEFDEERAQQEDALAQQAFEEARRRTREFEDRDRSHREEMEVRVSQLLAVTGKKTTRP
Runt-CBFb FRET = Runt domain-CBFb interaction inhibition; Cerulean-Runt/Venus-CBFb FRET ratio 530/480, 1 h; Q01196+Q13951; 220,000 compounds, 0.46% hits; inhibition, % at 20 µM; AID 1496;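 active = inhibition over about 50% at 20 µM in the single-dose screen, limit read from the data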
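Assay system: Cerulean-tagged RUNX1 Runt domain (FRET donor) fusion protein / Amount: 100 nM each of Venus-CBFb and Cerulean-Runt domain / Medium: Tris buffer pH 7.5 with salts and BSA / Also added: Venus-CBFb 100 nM / Schedule: 1 h complex formation plus 1 h compound treatment, room temperature / Signal: FRET fluorescence / Read-out: loss of energy transfer signal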
YIC FRET counter = counter-screen YIC FRET for RanGTP-importin-beta inhibitors | shares compounds with RanGTP-Imp inh | Purified YIC probe, intramolecular FRET ratio YFP/CFP | IC50, µM | 1,000 compounds, 40% hits;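 active = fitted half-maximal inhibitory concentration no more than tenfold above the top dose tested; inconclusive = flat fit with 30 to 70% activity, or poor fit; inactive = half-maximal concentration beyond tenfold above the top dose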
A number is an active result; - = inactive; ? = inconclusive; . = no result given. Most compounds without a hit are left out; they make up all but 2.9% or so of the library.

SMILES | Hck Nef HTS | RBBP9 inh | PfM18AAP inh | RanGTP-Imp inh | Runt-SMMHC FRET | Runt-CBFb FRET | YIC FRET counter
COc1ccc(CCNc2ccc(C(CC(N)=O)NC(=O)c3cc(OC)ccc3OC)cc2[N+](=O)[O-])cc1 (stereo unspecified) | . | . | - | - | . | . | .
Cc1ccc(C)c(NC(=S)N(C)CCc2ccccn2)c1 | - | - | - | 24.5 | - | - | -
CC(C)=CCCC(C)CN1CCC(n2nccc2NC(=O)C2CCCC2)CC1 (stereo unspecified) | . | . | - | - | . | . | .
CCOC(=O)C1CCCN(CCC(=O)Nc2cc(OC)ccc2OC)C1 (stereo unspecified) | . | . | - | - | . | . | .
CCOc1ccc(N(CC(=O)NC2CC2)S(=O)(=O)c2ccc(C)cc2)cc1 | . | . | - | - | . | . | .
O=c1[nH]c(Nc2ccccn2)cc2ccccc12 | . | . | . | 38 | . | . | -
CC(=O)c1ccc(NS(=O)(=O)c2ccc(N/C=C/C(=O)c3ccc(F)cc3)cc2)cc1 | - | - | - | - | - | - | .
O=[N+]([O-])c1cc(CN2CCCC2)ccc1Sc1ccc(Cl)cc1 | - | - | - | 19 | - | - | -
COc1ccccc1C#Cc1ccc2c(=O)c3ccccc3n(C)c2c1 | . | . | 30 | 40 | . | . | 0.72
Cc1oc2c(O)c(O)ccc2c(=O)c1-c1ccccc1 | - | . | . | - | - | - | .
Cc1nnc(NC(=O)c2c(-c3ccccc3)noc2C)s1 | - | - | - | - | - | - | .
COC(=O)/C(C#N)=C/c1c(N2CCCCCC2)nc2ccccn2c1=O | . | . | - | - | . | . | .
CCc1ccc(C(=O)c2cc3ccc(O)cc3oc2=O)cc1 | . | . | - | 45 | . | . | 11
Cc1ccc(-n2c(O)c(C=Nc3ccc4c(c3)OCO4)c3ccccc3c2=O)cc1C | - | - | - | 19.4 | - | - | 27.6
Cc1ccc(NC(=O)CCCc2ccccc2)c([N+](=O)[O-])c1 | . | . | - | - | . | . | .
Cc1cccc(Oc2nc3ccccn3c(=O)c2/C=C(\C#N)C(=O)NC2CCS(=O)(=O)C2)c1 (stereo unspecified) | - | - | - | 27 | 81 | - | 48
CC(C)NC(=O)/C(C#N)=C/c1ccc(N(C)C)o1 | - | - | - | 41 | - | - | 6.4
COc1ccc(-c2csc3ncnc(N4CCN(c5ccc(OC)cc5)CC4)c23)cc1 | . | . | - | 22 | . | . | -
O=C(O)/C=C/C(=O)Nc1ccc2c(c1)NC(=O)CO2 | - | - | - | 34 | - | - | -
COc1ccc(CCn2c(=N)c(C(=O)NCC3CCCO3)cc3c(=O)n4cccc(C)c4nc32)cc1 (stereo unspecified) | . | . | - | 29 | . | . | 14
COC(=O)c1ccc2nc(NC(=O)C(C)(C)C)sc2c1 | - | - | - | 20 | - | - | -
O=C(CSCC(=O)NC1CC1)Nc1ccccc1 | - | - | - | 40 | - | - | -
C=CCOc1c(Br)cc(CNc2ccc(NC(=O)C(C)C)c(OC)c2)cc1OC | - | - | - | 27 | - | - | -
CC1=C(C(=O)Nc2cccc(C(=O)NC3CCCCC3C)c2)SCCO1 (stereo unspecified) | . | . | - | - | . | . | .
Cc1ccc2nc(NCCNC(=O)c3ccccc3)c(C#N)cc2c1 | . | . | - | 49 | . | . | 4.7
SMILES | Hck Nef HTS | RBBP9 inh | PfM18AAP inh | RanGTP-Imp inh | Runt-SMMHC FRET | Runt-CBFb FRET | YIC FRET counter
CCc1ccc(C2C3=C(CC(C)(C)CC3=O)Nc3c2c(=O)[nH]c2nc(C)nn32)cc1 (stereo unspecified) | - | - | - | 40 | . | 62 | 7.1
O=S(=O)(NCC1CCN(c2ccc(S(=O)(=O)N3CCOCC3)cc2)CC1)c1ccc(F)cc1 | . | . | - | - | . | . | .
O=Cc1ccc(N2Cc3ccccc3C2)cc1 | . | . | - | 18 | . | . | -
Cc1nn(-c2ccc(F)cc2)c(C)c1NS(=O)(=O)c1ccc(Cl)cc1 | - | - | - | - | - | - | .
O=C(NNc1ncc(C(F)(F)F)cc1Cl)c1c(Cl)cccc1Cl | - | - | - | ? | - | - | .
CC(C)(Oc1ccc(Cl)cc1)C(=O)NCc1ccc(S(N)(=O)=O)cc1 | - | - | - | . | - | - | .
COc1ccc(-c2cc(C(F)(F)F)n3nc(N)nc3n2)cc1 | - | - | - | 27 | 59 | - | 21
CCN(C(=O)c1c(C)cc(=O)oc1C)c1ccc2c(c1)OCO2 | - | - | - | 17.3 | - | - | -
C#CCSc1nc(-c2ccccc2)cc(C(F)(F)F)c1C#N | - | - | - | - | - | - | .
CCc1nc(N)c(C#N)c(-c2ccc(F)cc2)c1C | - | - | - | 23 | - | - | -
COC(=O)C1=C(O)/C(=C\c2cc(C)n(-c3ccccc3C)c2C)N=C1C | - | - | - | 20 | - | - | 44
Cc1c(Cl)c([N+](=O)[O-])nn1CCCC(=O)Nc1sc2c(c1C(N)=O)CCC(C)C2 (stereo unspecified) | - | - | - | 24 | - | - | -
O=C(Cn1nnc(-c2ccncc2)n1)NCCc1ccccc1 | - | - | - | 18.2 | - | - | -
CCN(CC)c1ccc(S(=O)(=O)N2CCOCC2)cc1NC(=O)COC(=O)c1cccnc1SC | . | . | . | - | . | . | .
O=C(Nc1nnc(Cc2ccccc2)s1)C1CCC1 | . | . | - | - | . | . | .
CN(C)c1nc(N2CCOCC2)nc(N(c2ccccc2)c2ccccc2)n1 | - | - | - | - | - | - | .
N#Cc1c(N)nc2c(c1-c1ccc(F)cc1)CCC2 | - | - | - | 21 | - | - | 9.9
COc1ccccc1NC(=O)CCCCCN1C(=O)c2cccc([N+](=O)[O-])c2C1=O | . | . | - | - | . | . | .
COc1ccc(S(=O)(=O)Nc2cccc(S(=O)(=O)NC3=NCCC3)c2)cc1[N+](=O)[O-] | . | . | . | - | . | . | .
CCOCCCNC(=S)NCCCNc1nc2c(C)c(C)ccc2cc1C#N | - | - | - | . | - | - | .
Cc1ccccc1-n1cnc2cc(NCc3cccs3)ccc21 | - | - | - | 22.3 | - | - | -
CCCCOCCCNS(=O)(=O)c1ccccc1 | - | - | - | - | - | - | .
COc1ccc(/C=C2\SC(=S)N(CC(=O)OCC(=O)Nc3ccc(C)cc3Cl)C2=O)cc1 | - | - | - | 18 | - | - | -
CC(C)(C)OC(=O)N/N=C/c1ccc(N2CCOCC2)s1 | - | - | - | - | - | - | .
CCN(CC)C(=O)CSc1nc2ccccc2c(=O)n1-c1cccc(OC)c1 | - | - | - | - | - | - | .
O=C(C(=O)N1CCCC1)c1c(-c2ccccc2)[nH]c2ccccc12 | . | . | - | - | . | . | .
CCS(=O)(=O)c1nc(S(=O)(=O)c2ccc(C)cc2)c(NCc2ccccn2)s1 | - | - | - | 16.4 | - | - | -
CC1(C)CC(NC(=O)CCc2nnc(CCCCc3ccccc3)o2)CCO1 (stereo unspecified) | - | - | - | - | - | - | .
CC(=O)NCC1CCN(C(=O)C2CCC(=O)N(CCc3cccc(F)c3)C2)CC1 (stereo unspecified) | . | . | - | - | . | . | .
CCNC(=O)c1cc(Br)ccc1Cl | - | - | - | - | - | - | .

Compound activity deposited in PubChem BioAssay by several laboratories.
